The results in this text go back to ChEMBL document CHEMBL1139183, “Potent and selective xanthine-based inhibitors of phosphodiesterase 5” (Bioorg Med Chem Lett, 2007).

A value given as a limit tells only on which side of the number the result lay.

The target in data set [1] is cGMP-specific 3',5'-cyclic phosphodiesterase (Homo sapiens, UniProt O76074). Briefly: Inhibition of human platelet PDE5 by [3H]cGMP scintillation proximity assay. Background: In a scintillation proximity assay essentially only radioactivity close to the scintillant gives light.
Another data set addresses Phosphodiesterase 3 (Homo sapiens, UniProt Q14432+Q13370). Briefly: Inhibition of human platelet PDE3 by [3H]cGMP scintillation proximity assay.
The nature of data set [2]: Inhibition of bovine PDE6 by [3H]cGMP scintillation proximity assay. On the set-up: species or system Bos taurus.
Data set [3] can be described thus: Inhibition of bovine PDE1 by [3H]cGMP scintillation proximity assay. On the set-up: species or system Bos taurus.
The target of data set [4] is cGMP-dependent 3',5'-cyclic phosphodiesterase (Homo sapiens, UniProt O00408). Briefly: Inhibition of human platelet PDE2 by [3H]cGMP scintillation proximity assay.
cGMP-dependent 3',5'-cyclic phosphodiesterase, sequence (O00408 whole entry): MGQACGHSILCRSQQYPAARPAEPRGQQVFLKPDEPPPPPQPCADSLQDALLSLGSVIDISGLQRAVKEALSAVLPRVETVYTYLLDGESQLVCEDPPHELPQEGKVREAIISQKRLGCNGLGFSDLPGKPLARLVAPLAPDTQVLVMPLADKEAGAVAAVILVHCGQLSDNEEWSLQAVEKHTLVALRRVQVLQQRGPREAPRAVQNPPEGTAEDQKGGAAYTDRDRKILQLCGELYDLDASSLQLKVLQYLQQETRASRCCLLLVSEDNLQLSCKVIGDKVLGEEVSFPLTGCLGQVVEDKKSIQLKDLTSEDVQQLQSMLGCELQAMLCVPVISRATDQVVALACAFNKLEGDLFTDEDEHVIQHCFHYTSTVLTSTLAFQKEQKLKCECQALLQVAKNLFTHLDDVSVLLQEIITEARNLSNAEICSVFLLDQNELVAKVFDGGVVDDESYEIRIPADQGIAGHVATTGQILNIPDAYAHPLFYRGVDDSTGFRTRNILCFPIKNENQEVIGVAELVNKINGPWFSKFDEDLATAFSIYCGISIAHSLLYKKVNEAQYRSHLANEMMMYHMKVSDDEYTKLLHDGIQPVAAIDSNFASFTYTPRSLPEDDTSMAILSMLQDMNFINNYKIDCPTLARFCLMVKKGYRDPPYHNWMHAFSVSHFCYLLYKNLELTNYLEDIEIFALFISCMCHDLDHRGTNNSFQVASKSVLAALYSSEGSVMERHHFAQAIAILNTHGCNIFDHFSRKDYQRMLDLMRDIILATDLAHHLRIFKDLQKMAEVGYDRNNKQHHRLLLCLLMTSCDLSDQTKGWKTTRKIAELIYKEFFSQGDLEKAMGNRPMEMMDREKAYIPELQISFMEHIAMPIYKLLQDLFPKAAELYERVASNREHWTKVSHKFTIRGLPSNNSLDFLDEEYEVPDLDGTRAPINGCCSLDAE
For data set [5], the target named is 3',5'-cyclic-AMP phosphodiesterase 4B (Homo sapiens, UniProt Q07343). Briefly: Inhibition of human recombinant PDE4B by […] scintillation proximity assay.
3',5'-cyclic-AMP phosphodiesterase 4B, sequence (Q07343 whole entry): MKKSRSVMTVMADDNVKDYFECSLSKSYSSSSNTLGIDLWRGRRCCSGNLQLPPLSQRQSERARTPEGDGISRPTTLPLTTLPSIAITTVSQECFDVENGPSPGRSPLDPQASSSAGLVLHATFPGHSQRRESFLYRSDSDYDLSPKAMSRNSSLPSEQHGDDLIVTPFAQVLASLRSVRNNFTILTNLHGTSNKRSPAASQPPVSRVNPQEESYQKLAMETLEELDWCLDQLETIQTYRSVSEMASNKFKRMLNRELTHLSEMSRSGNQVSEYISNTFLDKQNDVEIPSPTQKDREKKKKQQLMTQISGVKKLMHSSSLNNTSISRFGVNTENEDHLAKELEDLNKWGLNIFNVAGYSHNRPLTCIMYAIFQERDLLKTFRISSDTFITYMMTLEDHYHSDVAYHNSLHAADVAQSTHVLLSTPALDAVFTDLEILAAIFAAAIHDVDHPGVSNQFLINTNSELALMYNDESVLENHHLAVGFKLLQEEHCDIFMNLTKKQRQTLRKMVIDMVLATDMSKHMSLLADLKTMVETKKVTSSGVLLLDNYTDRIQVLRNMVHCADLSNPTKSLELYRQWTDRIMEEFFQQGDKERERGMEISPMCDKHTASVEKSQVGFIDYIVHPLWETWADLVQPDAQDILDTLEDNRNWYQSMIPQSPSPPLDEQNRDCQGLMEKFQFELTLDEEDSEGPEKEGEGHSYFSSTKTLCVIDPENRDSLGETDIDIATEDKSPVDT
Data set [6] addresses 3',5'-cyclic-AMP phosphodiesterase 4D (Homo sapiens, UniProt Q08499). Kind of data set: Inhibition of human recombinant PDE4D by […] scintillation proximity assay.
In data set [7] the target is High affinity 3',5'-cyclic-AMP phosphodiesterase 7A (Homo sapiens, UniProt Q13946). Briefly: Inhibition of human recombinant PDE7A by […] scintillation proximity assay.
High affinity 3',5'-cyclic-AMP phosphodiesterase 7A, sequence (Q13946 whole entry): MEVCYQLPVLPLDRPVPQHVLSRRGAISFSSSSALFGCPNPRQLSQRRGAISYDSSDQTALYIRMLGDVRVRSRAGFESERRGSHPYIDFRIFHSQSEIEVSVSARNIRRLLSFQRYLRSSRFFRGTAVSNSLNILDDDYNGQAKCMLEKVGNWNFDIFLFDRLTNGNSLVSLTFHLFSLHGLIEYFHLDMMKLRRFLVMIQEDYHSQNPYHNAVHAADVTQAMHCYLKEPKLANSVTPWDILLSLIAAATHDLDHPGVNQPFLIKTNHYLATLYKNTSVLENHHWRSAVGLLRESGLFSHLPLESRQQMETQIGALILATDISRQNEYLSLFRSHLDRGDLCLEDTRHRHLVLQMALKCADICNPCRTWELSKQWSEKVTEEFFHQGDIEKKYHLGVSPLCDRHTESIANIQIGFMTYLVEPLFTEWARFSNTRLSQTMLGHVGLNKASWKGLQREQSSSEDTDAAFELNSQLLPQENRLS
Data set [8] in a line: Permeability from apical to basolateral side of Caco-2 cell membrane. Type of data set: ADME, cell-based. To be noted: human. (Passage across Caco-2 layers is used to estimate intestinal permeability.)
Data set [9] in a line: Half life in rat at 0.8 mg/kg, iv. Type of data set: ADME, organism-based. On the set-up: dose 0.8 mg/kg, route intravenous. To be noted: in vivo. In short, it runs like this:
(§1)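 Rat pharmacokinetics: IV bolus at 0.8 mg/kg gave clearance, half-life and Vss. […] Values are means ± SEM.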

Data set [10] in a line: Inhibition of adenosine transporter. The arrangement: species or system Homo sapiens.
Data set [11] in a line: Clearance in rat at 0.8 mg/kg, iv. The format is ADME, organism-based. On the set-up: dose 0.8 mg/kg, route intravenous. To be noted: in vivo. In short, it runs like this: as §1
Data set [12] can be described thus: Half life in dog at 0.2 mg/kg, iv. The format is ADME, organism-based, Canis lupus familiaris. The arrangement: dose 0.2 mg/kg, route intravenous. Particulars: in vivo. In short, it runs like this: (§2)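 Dog pharmacokinetics: clearance, half-life and Vss came from IV dosing. Bioavailability came from oral dosing at 2.5 mg/kg. Values are means ± SEM.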
Data set [13] can be described thus: Volume of distribution at steady state in rat. To be noted: in vivo, read-out: Vdss. Type of data set: ADME, organism-based. In short, it runs like this: as §1
A short description of data set [14]: Volume of distribution at steady state in dog. Type of data set: ADME, organism-based, Canis lupus familiaris. Particulars: in vivo, read-out: Vdss. In short, it runs like this:
as §2

The nature of data set [15]: Bioavailability in rat at 3.3 mg/kg, intraduodenally. To be noted: in vivo. The format is ADME, organism-based. In short, it runs like this: as §1
A short description of data set [16]: Intrinsic clearance in dog microsomes. The format is ADME, Canis lupus familiaris, Liver, Microsome.
In the next data set the target is T1, Adenosine receptor A1 (Homo sapiens, UniProt P30542).
T1 sequence (P30542 whole entry): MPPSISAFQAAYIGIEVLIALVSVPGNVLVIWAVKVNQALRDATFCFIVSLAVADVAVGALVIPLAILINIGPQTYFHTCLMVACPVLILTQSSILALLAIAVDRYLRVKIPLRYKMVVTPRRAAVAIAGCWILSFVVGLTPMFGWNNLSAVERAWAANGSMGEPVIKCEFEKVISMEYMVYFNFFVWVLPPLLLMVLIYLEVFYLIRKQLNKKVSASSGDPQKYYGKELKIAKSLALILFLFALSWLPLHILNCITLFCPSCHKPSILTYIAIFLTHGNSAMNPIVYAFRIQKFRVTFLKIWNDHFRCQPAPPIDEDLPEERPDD
Briefly: Inhibition of adenosine A1 receptor. In short, it runs like this: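 Binding was profiled in a contract Spectrum Screen panel of 111 receptors. Adenosine A1 activity was reported as Ki.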

Data set [17] in a line: Intrinsic clearance in human microsomes. Type of data set: ADME, Microsome.
Data set [18] can be described thus: Clearance in iv dosed dog. Type of data set: ADME, organism-based, Canis lupus familiaris. To be noted: in vivo. In short, it runs like this: as §2
Data set [19] is described as follows: Intrinsic clearance in rat microsomes. The format is ADME, Microsome.
Data set [20] in a line: Oral bioavailability in dog at 2.5 mg/kg. To be noted: in vivo. The format is ADME, organism-based, Canis lupus familiaris. In short, it runs like this:
as §2

3',5'-cyclic-AMP phosphodiesterase 4D, sequence (Q08499 whole entry): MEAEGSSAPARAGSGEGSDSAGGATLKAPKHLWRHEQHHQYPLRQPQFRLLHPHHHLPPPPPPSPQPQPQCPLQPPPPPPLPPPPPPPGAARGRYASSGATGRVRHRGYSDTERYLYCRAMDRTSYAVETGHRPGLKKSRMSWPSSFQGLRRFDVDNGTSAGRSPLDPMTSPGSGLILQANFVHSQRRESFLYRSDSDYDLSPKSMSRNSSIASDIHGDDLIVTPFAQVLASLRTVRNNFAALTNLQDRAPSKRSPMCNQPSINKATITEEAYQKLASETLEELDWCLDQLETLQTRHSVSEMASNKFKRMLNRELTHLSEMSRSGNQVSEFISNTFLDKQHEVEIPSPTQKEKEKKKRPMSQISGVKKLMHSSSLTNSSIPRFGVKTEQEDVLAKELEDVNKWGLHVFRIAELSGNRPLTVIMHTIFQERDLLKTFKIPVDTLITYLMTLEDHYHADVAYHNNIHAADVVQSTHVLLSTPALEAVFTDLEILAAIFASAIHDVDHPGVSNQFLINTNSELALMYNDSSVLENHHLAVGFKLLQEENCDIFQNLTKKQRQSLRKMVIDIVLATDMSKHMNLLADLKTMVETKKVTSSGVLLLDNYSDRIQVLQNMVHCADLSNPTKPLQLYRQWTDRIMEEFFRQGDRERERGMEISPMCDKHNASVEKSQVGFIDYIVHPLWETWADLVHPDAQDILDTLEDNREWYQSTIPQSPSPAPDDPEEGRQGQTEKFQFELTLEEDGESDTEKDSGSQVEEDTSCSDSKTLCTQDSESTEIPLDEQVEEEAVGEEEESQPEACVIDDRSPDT

The IC50 is the point on the concentration scale where inhibition reaches its midpoint. For `COc1cc2cncc(Cc3nc4c([nH]3)c(=O)n(C)c(=O)n4CC(C)CO)c2cc1OC` (racemic), the half-maximal inhibitory concentration (IC50) in data set [1] worked out at 6 nM; at Phosphodiesterase 3, 2710 nM; in data set [2], 363 nM; in data set [3] it was 670 nM.

Regarding `COc1cc2cncc(Cc3nc4c([nH]3)c(=O)n(CC(C)C)c(=O)n4CC(C)C)c2cc1OC`, it took 462 nM to reach half-maximal inhibition in data set [1] (IC50).

The molecule `COc1cc2cncc(Cc3nc4c(c(=O)n(C)c(=O)n4CC(C)C)n3C)c2cc1OC` returned an IC50 in [1] of 553 nM.

`COc1cc2cncc(C(C)c3nc4c([nH]3)c(=O)n(C)c(=O)n4CC(C)C)c2cc1OC` (stereo unspecified): in data set [1], the IC50 stood at 94 nM.

As to `COc1ccc2cncc(Cc3nc4c([nH]3)c(=O)n(C)c(=O)n4CC(C)C)c2c1` [listing 1 of 2 here], the IC50 is 4600 nM in [4], over 10000 nM in data set [5], over 10000 nM in data set [6] and over 10000 nM in [7].

Consider `COc1cc2cncc(Cc3nc4c([nH]3)c(=O)n(C)c(=O)n4CC3CC3)c2cc1OC`, for which the IC50 in data set [1] worked out at 20 nM; on Phosphodiesterase 3, 1640 nM; in [2] it was 823 nM; in data set [3] it was 1320 nM.

Regarding `C=C(C)Cn1c(=O)n(C)c(=O)c2[nH]c(Cc3cncc4cc(OC)c(OC)cc34)nc21`, the 50% inhibitory concentration (IC50) stood at 30 nM in data set [1] and 333 nM in data set [2].

Consider `COc1cc2cnc(C)c(Cc3nc4c([nH]3)c(=O)n(C)c(=O)n4CC(C)C)c2cc1OC`, for which the IC50 in data set [1] is 26 nM; in data set [2] it was 525 nM.

In the case of `COc1ccc(Cn2c(=O)n(C)c(=O)c3[nH]c(Cc4cncc5cc(OC)c(OC)cc45)nc32)cc1OC`, the IC50 in data set [1] amounted to 33 nM; in data set [2] it was 1820 nM; in [3], 3910 nM.

For `COc1ccc2c(Cc3nc4c([nH]3)c(=O)n(C)c(=O)n4CC(C)C)cncc2c1`, the figures for the IC50 in [1] and in data set [2] were 51 nM and 247 nM, respectively.

`COc1cc2cncc(Cc3nc4c([nH]3)c(=O)n(C)c(=O)n4Cc3ccc(NC(C)=O)cc3)c2cc1OC`: the IC50 in [1] is 42 nM; in [2] it was 471 nM.

A word on the Papp A→B: it is the apparent permeability from the apical to the basolateral side of a cell layer. Low values mean poor permeation, high ones ready permeation. As a reminder, the half-life is the time needed for the level to fall by half in the phase considered. Read a low half-life as rapid decline. Usually Ki stands for the equilibrium dissociation constant of an inhibitor or competing ligand from its target. Low values mean tighter binding, high ones weaker binding. In the case of `COc1ccc2cncc(Cc3nc4c([nH]3)c(=O)n(C)c(=O)n4CC(C)C)c2c1` [listing 2 of 2 here], the Papp A→B in data set [8] came out at 13.8 ×10⁻⁶ cm/s. In addition, the IC50 stood at 2220 nM against Phosphodiesterase 3, 180 nM in [2] and 2850 nM in data set [3]. For the same molecule, the half-life in data set [9] was determined as 21 min; in [12], 63.4 min. Further, the inhibition constant Ki in data set [10] was determined as 2800 nM; on Adenosine receptor A1 it was 2300 nM. The clearance in data set [11] stood at 118 mL/min/kg; in [16], 6 µL/min/mg; in data set [17], 4 µL/min/mg; in data set [18], 28.7 mL/min/kg; in [19] it was 162 µL/min/mg. In addition, the Vd in data set [13] amounted to 2.9 L/kg; in [14] it was 2.1 L/kg. Moreover, the bioavailability in data set [15] turned out to be 1%; in [20], 103%.

Consider `COc1cc2cncc(Cc3nc4c([nH]3)c(=O)n(C)c(=O)n4CC3CCCCC3)c2cc1OC`, for which the values for the IC50 in [1] and in data set [2] were 28 nM and 1130 nM, respectively.

Regarding `COc1cc2cncc(Cc3nc4c([nH]3)c(=O)n(C)c(=O)n4Cc3ccc(NS(=O)(=O)C(C)C)cc3)c2cc1OC`, the IC50 is 5 nM in data set [1], 3130 nM on Phosphodiesterase 3, 399 nM in [2] and 3440 nM in data set [3].

In data set [8], `COc1cc2cncc(Cc3nc4c([nH]3)c(=O)n(C)c(=O)n4CC(C)(C)C)c2cc1OC` had an apparent permeability from apical to basolateral (Papp A→B) of 23.4 ×10⁻⁶ cm/s. The IC50 is 8 nM in data set [1], 1060 nM against Phosphodiesterase 3, 294 nM in data set [2] and 2790 nM in data set [3].

In data set [1], `CC(C)Cn1c(=O)n(C)c(=O)c2[nH]c(Cc3cncc4cc5c(cc34)OCO5)nc21` yielded an IC50 of 10000 nM.

On to `CC(C)Cn1c(=O)n(C)c(=O)c2[nH]c(CC3CC4CCC3C4)nc21` (stereo unspecified), for which the figures for the IC50 in data set [1] and in data set [2] were 25 nM and 65 nM, respectively.

In [8], `COc1cc2c(Cc3nc4c([nH]3)c(=O)n(C)c(=O)n4CC(C)C)cnc(C)c2cc1OC` displayed a Papp A→B of 0.9 ×10⁻⁶ cm/s. Moreover, the IC50 in [1] stood at 2 nM; against Phosphodiesterase 3, 42 nM; in data set [2], 226 nM; in [3], 72 nM.

`COc1cc2cncc(Cc3nc4c([nH]3)c(=O)n(C)c(=O)n4CC(C)C)c2cc1OC`: in data set [8], the Papp A→B turned out to be 31.8 ×10⁻⁶ cm/s. The IC50 was 9 nM in data set [1], 299 nM on Phosphodiesterase 3, 389 nM in [2] and 417 nM in data set [3].

As for `CC(C)Cn1c(=O)n(C)c(=O)c2[nH]c(Cc3cncc4ccccc34)nc21`, the half-inhibitory concentration (IC50) is 34 nM in data set [1], 1850 nM at Phosphodiesterase 3, 857 nM in data set [2] and 7290 nM in [3].
